Experimental data from the M2OR odorant receptor database.

Tests used:
Details in all cases: stereoisomer not certain
[1] = target: T1, OR10S1 (Homo sapiens) (UniProt Q8NGN2)
T1 sequence (whole entry): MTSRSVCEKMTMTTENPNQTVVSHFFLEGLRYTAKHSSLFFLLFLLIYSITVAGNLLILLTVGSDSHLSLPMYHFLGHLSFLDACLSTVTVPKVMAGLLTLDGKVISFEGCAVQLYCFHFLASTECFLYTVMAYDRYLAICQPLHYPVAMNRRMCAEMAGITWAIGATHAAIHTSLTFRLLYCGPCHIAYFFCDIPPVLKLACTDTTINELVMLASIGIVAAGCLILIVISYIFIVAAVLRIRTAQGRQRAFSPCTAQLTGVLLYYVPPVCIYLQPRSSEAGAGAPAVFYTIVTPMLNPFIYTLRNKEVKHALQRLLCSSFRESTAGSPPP
In short: (§1)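 Each entry records the cell line, G-protein, co-transfected protein and tags used. Methods varied with the source, often transient luciferase assays in mammalian cell lines. A receptor–molecule pair is called responsive (active) if the original authors judged its signal statistically different from baseline and non-responsive (inactive) otherwise.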

[2] = target: OR10Q1 (Homo sapiens) (UniProt Q8NGQ4)
In short: as §1

[3] = target: OR10R2 (Homo sapiens) (UniProt Q8NGX6)
In short: as §1

[4] = target: OR10T2 (Homo sapiens) (UniProt Q8NGX3)
In short: as §1

[5] = target: OR10V1 (Homo sapiens) (UniProt Q8NGI7)
In short: as §1

[6] = target: OR10W1 (Homo sapiens) (UniProt Q8NGF6)
In short: as §1

[7] = target: OR10X1 (Homo sapiens) (UniProt Q8NGY0)
In short: as §1

[8] = target: OR10Z1 (Homo sapiens) (UniProt Q8NGY1)
In short: as §1

[9] = target: OR11A1 (Homo sapiens) (UniProt Q9GZK7)
In short: as §1

[10] = target: OR11G2 (Homo sapiens) (UniProt Q8NGC1)
In short: as §1

[11] = target: OR11H1 (Homo sapiens) (UniProt Q8NG94)
In short: as §1

[12] = target: OR11H12 (Homo sapiens) (UniProt B2RN74)
In short: as §1

[13] = target: OR11H2 (Homo sapiens) (UniProt Q8NH07)
In short: as §1

[14] = target: OR11H4 (Homo sapiens) (UniProt Q8NGC9)
In short: as §1

[15] = target: OR11H6 (Homo sapiens) (UniProt Q8NGC7)
In short: as §1

[16] = target: OR11H7 (Homo sapiens) (UniProt Q8NGC8)
In short: as §1

[17] = target: OR11L1 (Homo sapiens) (UniProt Q8NGX0)
In short: as §1

[18] = target: OR12D1 (Homo sapiens) (UniProt P0DN82)
In short: as §1

[19] = target: OR12D2 (Homo sapiens) (UniProt P58182)
In short: as §1

[20] = target: OR12D3 (Homo sapiens) (UniProt Q9UGF7)
In short: as §1

Measured: odorant receptor agonist call

OR10X1 (Homo sapiens), sequence (Q8NGY0 whole entry): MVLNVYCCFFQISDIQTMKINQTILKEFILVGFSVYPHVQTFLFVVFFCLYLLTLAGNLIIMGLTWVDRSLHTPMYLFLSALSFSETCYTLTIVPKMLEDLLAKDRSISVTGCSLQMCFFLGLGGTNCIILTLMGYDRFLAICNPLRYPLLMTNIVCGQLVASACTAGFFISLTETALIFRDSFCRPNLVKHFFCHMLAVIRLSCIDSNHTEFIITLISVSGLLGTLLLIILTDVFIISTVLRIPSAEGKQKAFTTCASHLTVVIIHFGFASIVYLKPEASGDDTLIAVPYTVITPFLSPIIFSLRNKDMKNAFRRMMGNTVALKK
OR12D2 (Homo sapiens), sequence (P58182 whole entry): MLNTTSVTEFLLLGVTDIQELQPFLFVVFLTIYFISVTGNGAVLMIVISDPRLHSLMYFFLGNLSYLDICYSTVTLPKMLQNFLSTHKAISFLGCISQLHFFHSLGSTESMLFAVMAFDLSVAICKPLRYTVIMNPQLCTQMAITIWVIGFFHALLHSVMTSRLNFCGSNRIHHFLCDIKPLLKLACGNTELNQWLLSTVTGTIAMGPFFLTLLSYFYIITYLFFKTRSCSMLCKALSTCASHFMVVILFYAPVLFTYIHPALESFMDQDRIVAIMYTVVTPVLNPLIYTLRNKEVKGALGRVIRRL
OR11G2 (Homo sapiens), sequence (Q8NGC1 whole entry): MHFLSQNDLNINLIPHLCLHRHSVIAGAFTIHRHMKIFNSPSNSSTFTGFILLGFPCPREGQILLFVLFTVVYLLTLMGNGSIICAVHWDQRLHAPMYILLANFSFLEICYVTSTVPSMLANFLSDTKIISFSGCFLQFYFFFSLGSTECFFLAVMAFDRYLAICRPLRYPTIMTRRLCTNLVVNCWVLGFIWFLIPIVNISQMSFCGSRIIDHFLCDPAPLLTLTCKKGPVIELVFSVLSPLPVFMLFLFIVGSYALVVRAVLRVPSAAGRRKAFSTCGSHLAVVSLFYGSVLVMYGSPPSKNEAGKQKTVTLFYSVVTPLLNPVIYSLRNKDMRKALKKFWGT
OR10Z1 (Homo sapiens), sequence (Q8NGY1 whole entry): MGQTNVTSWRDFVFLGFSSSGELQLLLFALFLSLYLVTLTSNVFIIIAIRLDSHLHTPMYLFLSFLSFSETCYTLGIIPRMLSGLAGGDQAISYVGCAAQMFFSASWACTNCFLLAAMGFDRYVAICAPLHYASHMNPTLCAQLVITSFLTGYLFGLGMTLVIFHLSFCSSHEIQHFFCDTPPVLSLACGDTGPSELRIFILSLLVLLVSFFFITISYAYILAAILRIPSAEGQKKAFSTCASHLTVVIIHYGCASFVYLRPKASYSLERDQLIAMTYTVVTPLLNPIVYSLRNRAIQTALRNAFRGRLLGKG
OR10Q1 (Homo sapiens), sequence (Q8NGQ4 whole entry): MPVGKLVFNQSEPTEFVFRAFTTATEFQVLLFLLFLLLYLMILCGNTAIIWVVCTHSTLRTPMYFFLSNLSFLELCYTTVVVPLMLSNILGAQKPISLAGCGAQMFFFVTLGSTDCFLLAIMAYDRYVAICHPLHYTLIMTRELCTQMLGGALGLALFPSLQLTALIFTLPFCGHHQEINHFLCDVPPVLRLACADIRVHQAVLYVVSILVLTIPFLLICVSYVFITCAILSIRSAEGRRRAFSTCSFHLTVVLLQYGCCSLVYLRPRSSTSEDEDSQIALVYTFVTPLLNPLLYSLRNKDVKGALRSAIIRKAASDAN
OR10T2 (Homo sapiens), sequence (Q8NGX3 whole entry): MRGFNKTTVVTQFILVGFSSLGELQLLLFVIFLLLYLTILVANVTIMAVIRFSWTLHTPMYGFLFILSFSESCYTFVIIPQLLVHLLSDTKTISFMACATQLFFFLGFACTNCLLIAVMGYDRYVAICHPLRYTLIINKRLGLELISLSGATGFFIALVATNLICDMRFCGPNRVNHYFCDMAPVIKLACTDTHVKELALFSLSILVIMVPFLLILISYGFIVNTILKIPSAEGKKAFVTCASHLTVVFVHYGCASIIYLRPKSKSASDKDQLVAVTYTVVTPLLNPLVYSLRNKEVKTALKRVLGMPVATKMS
OR10V1 (Homo sapiens), sequence (Q8NGI7 whole entry): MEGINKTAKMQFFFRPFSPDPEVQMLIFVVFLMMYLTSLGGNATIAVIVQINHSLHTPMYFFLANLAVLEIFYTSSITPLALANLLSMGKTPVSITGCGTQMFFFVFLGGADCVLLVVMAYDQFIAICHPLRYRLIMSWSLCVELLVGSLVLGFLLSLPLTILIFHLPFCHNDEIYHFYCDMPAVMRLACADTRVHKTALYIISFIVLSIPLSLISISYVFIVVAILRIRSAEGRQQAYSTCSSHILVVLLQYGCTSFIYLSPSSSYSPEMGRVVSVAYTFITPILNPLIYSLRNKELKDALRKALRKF
OR11H2 (Homo sapiens), sequence (Q8NH07 whole entry): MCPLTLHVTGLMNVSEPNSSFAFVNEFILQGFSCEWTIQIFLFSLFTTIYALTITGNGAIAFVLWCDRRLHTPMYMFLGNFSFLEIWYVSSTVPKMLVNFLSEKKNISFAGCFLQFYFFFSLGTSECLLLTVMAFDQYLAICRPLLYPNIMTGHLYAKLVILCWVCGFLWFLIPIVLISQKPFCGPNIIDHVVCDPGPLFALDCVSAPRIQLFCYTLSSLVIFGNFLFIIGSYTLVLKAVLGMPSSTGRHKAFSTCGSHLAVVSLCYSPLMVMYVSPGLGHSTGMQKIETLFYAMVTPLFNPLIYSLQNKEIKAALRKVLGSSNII
OR11H4 (Homo sapiens), sequence (Q8NGC9 whole entry): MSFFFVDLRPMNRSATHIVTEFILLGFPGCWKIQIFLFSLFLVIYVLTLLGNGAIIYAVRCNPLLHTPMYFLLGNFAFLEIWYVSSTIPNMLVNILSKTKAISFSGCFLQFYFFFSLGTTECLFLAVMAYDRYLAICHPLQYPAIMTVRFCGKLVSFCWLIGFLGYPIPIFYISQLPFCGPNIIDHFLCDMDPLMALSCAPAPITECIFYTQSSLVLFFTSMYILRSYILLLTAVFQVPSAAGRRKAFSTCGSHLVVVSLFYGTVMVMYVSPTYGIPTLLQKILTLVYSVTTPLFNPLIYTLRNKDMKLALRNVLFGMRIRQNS
OR11L1 (Homo sapiens), sequence (Q8NGX0 whole entry): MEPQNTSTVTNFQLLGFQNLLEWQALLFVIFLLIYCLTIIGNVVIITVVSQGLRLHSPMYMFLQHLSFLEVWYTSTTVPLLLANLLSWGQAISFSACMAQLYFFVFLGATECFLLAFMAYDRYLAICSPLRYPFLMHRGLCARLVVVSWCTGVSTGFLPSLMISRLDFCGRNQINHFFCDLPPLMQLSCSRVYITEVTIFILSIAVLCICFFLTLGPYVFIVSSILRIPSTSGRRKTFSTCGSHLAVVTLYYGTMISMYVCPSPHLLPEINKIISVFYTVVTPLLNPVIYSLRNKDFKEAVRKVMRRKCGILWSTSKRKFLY
OR11H1 (Homo sapiens), sequence (Q8NG94 whole entry): as the sequence (Q8NH07 whole entry) above, with H7Q, I49T, K181M, L199R, V240M, P269S counted along it
OR10R2 (Homo sapiens), sequence (Q8NGX6 whole entry): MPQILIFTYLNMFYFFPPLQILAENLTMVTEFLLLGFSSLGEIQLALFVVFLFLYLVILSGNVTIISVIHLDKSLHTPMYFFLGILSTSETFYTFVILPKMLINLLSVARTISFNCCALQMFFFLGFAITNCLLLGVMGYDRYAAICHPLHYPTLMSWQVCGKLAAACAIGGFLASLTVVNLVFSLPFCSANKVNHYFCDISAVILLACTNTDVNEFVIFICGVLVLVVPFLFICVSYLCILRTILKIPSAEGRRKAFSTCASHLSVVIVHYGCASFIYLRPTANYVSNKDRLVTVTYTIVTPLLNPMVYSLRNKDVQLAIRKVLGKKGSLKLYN
OR11H6 (Homo sapiens), sequence (Q8NGC7 whole entry): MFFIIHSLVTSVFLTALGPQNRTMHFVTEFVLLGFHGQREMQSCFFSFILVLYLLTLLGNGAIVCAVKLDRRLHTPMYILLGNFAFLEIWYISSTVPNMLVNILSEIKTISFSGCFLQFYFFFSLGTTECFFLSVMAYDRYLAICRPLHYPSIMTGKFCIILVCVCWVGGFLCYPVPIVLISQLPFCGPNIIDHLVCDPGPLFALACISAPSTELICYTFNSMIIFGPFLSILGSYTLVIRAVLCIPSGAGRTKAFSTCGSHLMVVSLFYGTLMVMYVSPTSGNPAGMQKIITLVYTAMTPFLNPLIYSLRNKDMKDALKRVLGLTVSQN
OR10W1 (Homo sapiens), sequence (Q8NGF6 whole entry): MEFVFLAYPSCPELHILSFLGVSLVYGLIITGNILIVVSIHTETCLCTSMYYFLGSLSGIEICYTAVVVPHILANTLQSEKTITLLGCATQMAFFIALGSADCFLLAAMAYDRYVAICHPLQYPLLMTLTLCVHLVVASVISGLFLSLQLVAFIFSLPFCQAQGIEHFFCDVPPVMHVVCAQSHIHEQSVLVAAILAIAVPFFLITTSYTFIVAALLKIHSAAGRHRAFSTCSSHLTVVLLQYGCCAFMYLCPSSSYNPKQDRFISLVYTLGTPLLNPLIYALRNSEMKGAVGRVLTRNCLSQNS
OR11A1 (Homo sapiens), sequence (Q9GZK7 whole entry): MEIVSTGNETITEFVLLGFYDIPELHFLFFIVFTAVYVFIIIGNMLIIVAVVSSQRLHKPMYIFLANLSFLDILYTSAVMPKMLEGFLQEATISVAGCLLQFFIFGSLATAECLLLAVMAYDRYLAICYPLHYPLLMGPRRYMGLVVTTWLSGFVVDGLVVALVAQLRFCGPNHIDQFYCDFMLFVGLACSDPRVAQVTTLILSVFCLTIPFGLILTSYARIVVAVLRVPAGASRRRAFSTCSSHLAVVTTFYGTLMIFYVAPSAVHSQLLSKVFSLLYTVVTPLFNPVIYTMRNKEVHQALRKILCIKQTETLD
OR12D3 (Homo sapiens), sequence (Q9UGF7 whole entry): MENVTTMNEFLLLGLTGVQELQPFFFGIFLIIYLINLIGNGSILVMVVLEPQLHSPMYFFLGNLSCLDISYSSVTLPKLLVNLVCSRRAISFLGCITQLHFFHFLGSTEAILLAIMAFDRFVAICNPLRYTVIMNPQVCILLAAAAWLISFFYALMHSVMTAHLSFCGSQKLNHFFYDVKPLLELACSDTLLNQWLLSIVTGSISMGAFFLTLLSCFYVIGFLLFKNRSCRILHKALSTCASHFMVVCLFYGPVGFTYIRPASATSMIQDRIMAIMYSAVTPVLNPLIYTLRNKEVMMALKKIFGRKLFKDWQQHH

Cc1cccc(C)c1
inactive: [1]

Cc1c([N+](=O)[O-])c(C)c([N+](=O)[O-])c(C(C)(C)C)c1[N+](=O)[O-]
inactive: [2] | [3] | [1] | [4] | [5] | [6] | [7] | [8] | [9] | [10] | [11] | [12] | [13] | [14] | [15] | [16] | [17] | [18] | [19] | [20]

COc1ccc(C=O)cc1
inactive: [1]

C=CCOC(=O)Cc1ccccc1
inactive: [2] | [3] | [1] | [4] | [5] | [6] | [7] | [8] | [9] | [10] | [11] | [12] | [13] | [14] | [15] | [17] | [19] | [20]
